HIV Rev-RRE inh: HIV Rev-RRE protein-RNA interaction inhibition; P05866; Rev peptide-RRE RNA binding, FRET; inhibition, % at 8 µM; actives 0.79% (n = 97,000);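 active means inhibition above the screen-wide mean plus 3 SD, cut at about 35% in these data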;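 further: 0% = median DMSO wells and 100% = median Neomycin B control wells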
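Probe or stimulus: fluorescein-Rev peptide as binding partner; assay system: Cy5-tagged RRE RNA duplex with fluorescein-tagged Rev peptide; timing: 5 min compound–RNA preincubation, then 15 min with peptide, 25 °C; medium: HEPES pH 7.5 buffer with KCl, MgCl2, NaCl and EDTA; signal: fluorescein-to-Cy5 FRET, 480 nm excitation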
PostGolgi yeast: growth inhibition of a yeast mutant, post-Golgi transport screen; AID 739; inhibition, % at 10 µM; post-Golgi transport phenotypic cell assay; actives 0.9% (n = 98,000);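 further: yeast cells grown in 1536-well plates; yeast grown about 18 h at 30C before absorbance read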
Plk1 PBD FP: inhibitors of human Plk1 polo box domain binding. P53350. Plk1 PBD phosphopeptide binding, fluorescence polarization. inhibition, %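 (tested at about 20 µM)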. actives 0.13% (n = 97,000); in the data active means inhibition above about 34%, passing the limit was not always enough
Target sequence (P53350 whole entry, looked up, the tested form may be a part): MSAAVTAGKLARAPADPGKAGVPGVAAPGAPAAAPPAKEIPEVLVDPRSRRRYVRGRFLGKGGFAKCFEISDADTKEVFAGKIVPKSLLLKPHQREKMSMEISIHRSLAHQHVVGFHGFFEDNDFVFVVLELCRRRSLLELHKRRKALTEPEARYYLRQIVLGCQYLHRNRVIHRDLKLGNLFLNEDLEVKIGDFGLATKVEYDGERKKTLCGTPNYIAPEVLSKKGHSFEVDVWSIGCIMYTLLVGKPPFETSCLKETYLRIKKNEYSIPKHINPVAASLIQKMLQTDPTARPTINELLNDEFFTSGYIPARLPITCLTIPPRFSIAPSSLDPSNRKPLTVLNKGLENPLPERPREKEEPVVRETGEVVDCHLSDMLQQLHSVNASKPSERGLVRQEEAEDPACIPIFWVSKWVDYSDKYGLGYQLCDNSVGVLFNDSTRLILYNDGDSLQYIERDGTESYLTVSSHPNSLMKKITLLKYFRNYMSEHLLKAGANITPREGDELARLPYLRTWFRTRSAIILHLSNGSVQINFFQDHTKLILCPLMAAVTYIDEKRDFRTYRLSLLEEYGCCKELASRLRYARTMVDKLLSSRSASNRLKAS
PLK1 inh: blocks human PLK1 kinase activity | P53350 | recombinant PLK1 kinase, TR-FRET peptide phosphorylation | inhibition, % at 10 µM | actives 0.53% (n = 97,000);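 active means inhibition of 50% or more in the single-concentration screen; inactive means inhibition below 50%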;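 further: 0% = DMSO max control and 100% = H-89 dihydrochloride min control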
EphB4 antag: EphB4-ephrin-B2 interaction antagonism; P54760; EphB4 LBD / TNYL-RAW-Alexa532 peptide, fluorescence polarization; inhibition, % at 7 µM; actives 0.15% (n = 97,000); AID 720;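 active means inhibition above the screen-wide mean inhibition plus 3 SD, cut at about 15% in these data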;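 further: 0% = DMSO wells and 100% = excess unlabeled TNYL-RAW peptide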
PostGolgi ctrl: yeast control strain growth, post-Golgi counter-screen; AID 738; inhibition, % at 10 µM; efflux-deficient yeast background strain, growth absorbance A615, 16 h; actives 5% (n = 98,000)
An asterisk follows results filed as active. This is a sample that favours compounds with a hit; in the whole collection about 6.4% have one here. Unless noted, no stated cut-off is given here; in the data, active means inhibition above about 30%; inactive means the rest.

`CN(C)CCN(Cc1ccccc1)c1ccnc(N(C)C)c1C#N` gave HIV Rev-RRE inh 5.5, PostGolgi yeast 4.1, Plk1 PBD FP -11.6, PLK1 inh -6.8, EphB4 antag -6.8 and PostGolgi ctrl 15.1.
`CCOC(=O)c1c(CN2CCN(Cc3ccccc3)CC2)n(C)c2cc(Br)c(OC)cc12` gave HIV Rev-RRE inh 4.4, PostGolgi yeast 1.9, Plk1 PBD FP -15.0, PLK1 inh -15.9, EphB4 antag -1.0 and PostGolgi ctrl 73.2*.
`COc1cc(CN(C(=O)c2ccco2)c2ccc(C)cc2)ccc1O` gave HIV Rev-RRE inh 3.8, PostGolgi yeast -11.6, Plk1 PBD FP 5.5, PLK1 inh -0.3, EphB4 antag 1.6 and PostGolgi ctrl 11.9.
Screening C=CCSc1nccc(-c2nn(-c3ccc(C)cc3)ccc2=O)n1 returned HIV Rev-RRE inh -1.6, PostGolgi yeast 1.9, Plk1 PBD FP -28.5, PLK1 inh -5.0, EphB4 antag -1.1 and PostGolgi ctrl 34.2*.
`O=[N+]([O-])c1ccc(-c2cc(-c3ccncc3)nc3ccc4ccccc4c23)cc1` gave HIV Rev-RRE inh 2.0, PostGolgi yeast 2.4, Plk1 PBD FP -15.5, PLK1 inh -5.1, EphB4 antag -1.5 and PostGolgi ctrl -3.6.
For Cc1cccc(N2CCN(C(=O)COc3cc(=O)n(C)c4ccccc34)CC2)c1C the results were HIV Rev-RRE inh -4.2, PostGolgi yeast 1.2, Plk1 PBD FP -15.7, PLK1 inh -2.9, EphB4 antag -4.2 and PostGolgi ctrl 14.1.
O=C(CN1CCC(O)(c2ccc3c(c2)OCO3)CC1)N1CCOCC1 was read as HIV Rev-RRE inh 1.6, PostGolgi yeast -5.3, Plk1 PBD FP 22.9, PLK1 inh 5.9, EphB4 antag 4.4 and PostGolgi ctrl 1.8.
For O=C(COc1cccc(OC(F)F)c1)Nc1ccc(SC(F)F)cc1 the results were HIV Rev-RRE inh 7.8, PostGolgi yeast -11.6, Plk1 PBD FP 14.0, PLK1 inh 1.5, EphB4 antag -7.7 and PostGolgi ctrl 30.8*.
Screening CCOc1ccc(OCC)c(NC(=O)C2CCN(c3ncccn3)CC2)c1 returned HIV Rev-RRE inh 10.1, PostGolgi yeast -3.5, Plk1 PBD FP 12.0, PLK1 inh -7.3, EphB4 antag 0.5 and PostGolgi ctrl 4.7.
`CC1=NOC(=O)/C1=C/c1ccc(-c2ccc(Cl)cc2)o1` gave HIV Rev-RRE inh 10.3, PostGolgi yeast -0.2, Plk1 PBD FP -5.9, PLK1 inh -11.3, EphB4 antag 2.8 and PostGolgi ctrl -0.1.
For Cc1sc(NC(=O)c2ccco2)nc1-c1ccc2c(c1)CC(C)N2C(=O)C1CC1 (centres undefined) the results were PostGolgi yeast 2.7 and PostGolgi ctrl 32.5*.
Screening COc1cc(C(=O)Nc2sc3c(c2C#N)CCN(C(C)=O)C3)cc(OC)c1OC returned HIV Rev-RRE inh 25.4, PostGolgi yeast 1.8, Plk1 PBD FP -20.7, PLK1 inh -12.2, EphB4 antag 9.3 and PostGolgi ctrl 31.0*.
For COc1ccc(NC2CC(=O)N(C(C)C)C2=O)cc1 (centres undefined) the results were HIV Rev-RRE inh -6.9, PostGolgi yeast -10.8, Plk1 PBD FP 10.5, PLK1 inh 53.5*, EphB4 antag 0.1 and PostGolgi ctrl 7.2.
`FC(F)(F)c1cnc2c(c1)Nc1ccccc1S2` gave HIV Rev-RRE inh 9.1, PostGolgi yeast 33.1*, Plk1 PBD FP -24.9, PLK1 inh -6.2, EphB4 antag 0.3 and PostGolgi ctrl 22.4.
Cc1ccc(S(=O)(=O)N2CCN(C3CCN(Cc4ccccc4)CC3)CC2)cc1 was read as PostGolgi yeast 69.6* and PostGolgi ctrl 23.8.
For O=C(OCn1ncc(Cl)c(Cl)c1=O)c1cccc(C(F)(F)F)c1 the results were HIV Rev-RRE inh 15.6, PostGolgi yeast 106.3*, Plk1 PBD FP -10.9, PLK1 inh -14.5, EphB4 antag -2.2 and PostGolgi ctrl 41.6*.
CC(NC(=O)c1cc2ccccc2o1)c1cccs1 (centres undefined) was read as HIV Rev-RRE inh -0.7, PostGolgi yeast -6.0, Plk1 PBD FP -12.2, PLK1 inh -12.1, EphB4 antag -12.3 and PostGolgi ctrl 16.4.
`CCOC(=O)C1=C(O)/C(=C/c2ccc(C)o2)SC1=NC(=O)c1ccccc1C` gave HIV Rev-RRE inh 68.5*, Plk1 PBD FP -13.2, PLK1 inh -5.7 and EphB4 antag 4.1.

Screening results (PubChem)
